Compound activity (PubChem)
Compounds with a hit are over-represented: about 3% of the library has one in this group of screens.
B2AR ag: activates human beta-2 adrenergic receptor causing internalization; Am2.2-beta2AR cells, FAP receptor internalization, flow cytometry; response, % (test concentration not listed); 340,000 tested, 0.43% active; P07550; AID 504454;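 active means response above a set limit, near 3 SD of response in nonfluorescent compounds, cut at about 42% in these data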
Target sequence (P07550 whole entry, looked up): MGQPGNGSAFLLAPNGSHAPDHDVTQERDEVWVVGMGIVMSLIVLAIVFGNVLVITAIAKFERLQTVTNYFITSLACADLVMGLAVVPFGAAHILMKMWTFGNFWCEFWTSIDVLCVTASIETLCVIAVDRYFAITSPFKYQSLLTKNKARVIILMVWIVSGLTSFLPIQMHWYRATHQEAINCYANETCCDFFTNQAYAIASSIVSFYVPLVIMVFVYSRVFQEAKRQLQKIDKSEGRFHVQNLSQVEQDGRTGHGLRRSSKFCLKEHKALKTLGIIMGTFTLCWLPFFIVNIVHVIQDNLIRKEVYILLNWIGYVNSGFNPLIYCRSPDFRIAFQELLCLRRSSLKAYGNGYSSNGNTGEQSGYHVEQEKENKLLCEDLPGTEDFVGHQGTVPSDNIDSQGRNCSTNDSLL
PfGluPho inh: PfG6PD (Plasmodium falciparum) enzyme inhibition; PfGluPho enzyme, NADPH resazurin-diaphorase fluorescence; inhibition, % at 20 µM; 350,000 tested, 0.78% active;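 active means inhibition reaching at least a set limit at 20 µM in the primary screen, cut at about 59% in these data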;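 further: 0% = DMSO wells with substrate and 100% = DMSO wells lacking glucose-6-phosphate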
ABHD5-PLIN5 inh: inhibitors of human ABHD5-perilipin-5 interaction | Split G. princeps luciferase complementation, luminescence, 4 h | 360,000 tested, 0.78% active | Q00G26+Q8WTS1 | AID 602281 | inhibition, % at 4 µM;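 active means inhibition above the mean inhibition across every tested compound plus 3 SD, cut at about 22% in these data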;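 further: 0% = DMSO only wells and the 100% control is not disclosed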
MC4R barr agon: agonists of human melanocortin 4 receptor (MC4R) beta-arrestin. P32245. U2OS MC4R beta-arrestin complementation, luminescence; percent of melanotan II response, DMSO zero. activation, % at 8.9 µM. 360,000 tested, 0.98% active. AID 540308;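 active means activation above a per-plate cutoff, the mean activation of sample wells on that plate plus 3 SD, cut at about 8% in these data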
MC4R antagonist: human MC4R antagonism in cAMP assay | P32245 | MC4R-expressing cells, MTII-stimulated cAMP, LANCE TR-FRET | inhibition, % at 6.5 µM | 360,000 tested, 0.48% active | AID 540295;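 active means inhibition above its plate's cutoff, the mean of tested wells on that plate plus 3 SD, cut at about 29% in these data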;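 further: 0% = Melanotan II alone and 100% = Melanotan II plus saturating MCL0020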
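Assay system: U2OS cells stably expressing human melanocortin 4 receptor (MC4R) / Dosing: 6.5 µM / Timing: compound 30 min, challenge 1 h, detection 1 h / Measured by: Eu-cAMP/anti-cAMP TR-FRET, emission 671 nm / Replicates: singlicate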
Active calls of the source: *; nt = no result given; ! = not active in a repeat.

SMILES	B2AR ag	PfGluPho inh	ABHD5-PLIN5 inh	MC4R barr agon	MC4R antagonist
CCC1CCc2c(sc3nc(SCC(=O)NCc4ccco4)n(-c4ccccc4)c(=O)c23)C1 (centres undefined)	1.1	6.1	1.5	8.7*	8.9
COCOc1cccc(CN2CCC2(C)C(=O)Nc2ccc(OC)c(OC)c2)c1 (centres undefined)	nt	nt	2.7	-1.1	6.2
Cc1cc(N)ccc1-n1c(C)ccc1C	2.4	59.2*	-4.1	-2.5	-3.0
CCOc1ccc(S(=O)(=O)Nc2ccc(F)cc2)c(C)c1C	-4.3	7.3	-1.9	8.8*	4.2
CCc1ccc2nc(N(CCCN(C)C)C(=O)c3ccc(S(=O)(=O)N(C)C4CCCCC4)cc3)sc2c1	21.1	12.2	20.1	12.5*	11.0
O=C(CCl)Nc1cccc(S(=O)(=O)NC2=NCCCCC2)c1	2.2	-4.2	23.1*	2.9	5.6
Cn1c(=O)c2c(nc(Sc3ncccn3)n2Cc2ccccc2Cl)n(C)c1=O	-1.7	10.2	-6.3	-1.9	-5.3
COc1ccc2sc(N(CCCN(C)C)C(=O)c3ccc(S(=O)(=O)N4CCCc5ccccc54)cc3)nc2c1	53.0*	26.7	11.0	1.0	3.8
COc1ccc(N(C(=O)c2cnccn2)C(C(=O)NC2CCCCC2)c2ccc(Cl)cc2)cc1 (centres undefined)	-3.4	6.6	6.2	0.9	2.4
Cc1cc(O)c(N=Nc2ccc(C(=O)O)cc2)cc1C	12.1	-32.5	-8.0	-1.6	12.6
O=C(Cn1ccc2ccccc2c1=O)N1CCN(c2cccc(Cl)c2)CC1	4.7	9.1	22.2*	1.1	6.6
COc1ccc2[nH]c3c(=O)n(/N=C/[C@H]4C(C)C=C(C)CC4C)c(=O)[nH]c3c2c1 (some centres undefined)	3.4	-4.0	1.3	8.3*	20.3
Cc1cccc(C)c1-n1nnnc1C(c1ccnc2ccccc12)N(C)Cc1ccccc1 (centres undefined)	nt	nt	-4.5	nt	nt
Cc1ccc(COn2c(-c3ccc(Cl)cc3)nc3ccc([N+](=O)[O-])cc32)cc1	-6.7	53.0	1.7	-0.1	-4.3
COCCN(Cc1cc2cc(C)cc(C)c2nc1Cl)C(=O)Nc1ccccc1	2.1	6.5	-3.0	-1.9	-12.4
CCOC(=O)c1[nH]c2cc3c(cc2c1NC(=O)CN1CCN(CCO)CC1)OCO3	1.4	-24.5	3.8	-1.0	16.5
O=c1c2c([N+](=O)[O-])cc([N+](=O)[O-])cc2sn1Cc1ccccc1	-0.7	123.6*	2.2	-1.7	9.6
Cc1ccc(-c2nnc(COc3cccc(-n4cnnn4)c3)o2)cc1	-12.5	3.8	4.1	-1.4	-7.1
Cc1ccc(C(=O)N/N=C\c2ccc(OC(=O)c3cccc(F)c3)cc2)cn1	11.9	-6.7	-2.9	-0.4	-7.0
COc1ccc(C(C(=O)NC2CCCCC2)N(C(=O)CCl)c2ccc(Cl)cc2)cc1 (centres undefined)	-21.7	-3.2	6.0	13.2*	20.4
O=C(O)COn1c(-c2ccccc2)nc2ccc([N+](=O)[O-])cc21	-1.0	56.6	-3.1	-3.0	2.4
O=C(/C=C/c1ccccc1)CCN1CCCCC1	44.4*	7.3	22.8*	-3.0	2.5
Oc1ccc(Nc2nc3ccccc3nc2Nc2ccc(O)cc2)cc1	1.1	45.5	57.2*	-0.2	5.8
CCn1c(SCC(=O)c2ccc3c(c2)Cc2ccccc2-3)nnc1-c1ccc(N)cc1	-2.4	0.2	1.1	10.9*	7.2
COc1ccc(/C=N\NC(=O)COc2ccc(C(C)(C)C)cc2)cc1Cn1nc(C)cc1C	-2.1	-13.7	-5.2	22.2*	4.3
SMILES	B2AR ag	PfGluPho inh	ABHD5-PLIN5 inh	MC4R barr agon	MC4R antagonist
COc1ccc(-c2csc(Nc3ccc(S(N)(=O)=O)cc3)n2)cc1	13.2	47.6	0.6	-1.2	1.1
Cc1cc(N2CCN(C(=O)c3ccco3)CC2)c2ccccc2n1	-4.0	-4.3	0.0	-1.3	10.4
N#Cc1c(NC(=O)c2ccccc2)sc2c1CCCCC2	-0.7	2.9	7.4	8.3*	-0.9
CC(=O)c1ccc(S(=O)(=O)NCCC(=O)OCC(=O)N2CCCC2=O)cc1	4.3	-7.6	-2.3	-2.7	16.9
CC1CCCCN1C(=O)COC(=O)c1cccc(NS(=O)(=O)c2ccccc2)c1 (centres undefined)	9.9	-16.9	-1.4	-3.1	8.1
CCOc1ccc(S(=O)(=O)N2CCC(C(=O)OC(C)C(=O)N(C)C3CCCCC3)CC2)cc1 (centres undefined)	-2.5	-10.4	-2.1	-2.5	-2.3
C=C1CC(Cn2cc(Br)c(=O)[nH]c2=O)(c2ccc(-c3ccccc3)cc2)OC1=O (centres undefined)	50.8*	-3.8	54.5*	-1.5	5.6
O=C(N=Nc1c(O)[nH]c2ccc([N+](=O)[O-])cc12)c1ccccc1Cl	-1.8	5.0	-3.1	-2.4	9.2
CC(C)(C)Sc1ccc(/C=N/O)cc1[N+](=O)[O-]	2.4	18.3	5.8	0.7	-19.5
Cc1cccn2c(=O)c3cc(C(=O)NCCN4CCOCC4)c(=N)n(Cc4ccc(F)cc4)c3nc12	-0.8	23.6	0.1	-3.6	-5.6
O=C(Nc1ccc(Br)cc1)c1cccc(OC(=S)N2CCOCC2)c1	76.9*	28.8	-4.3	-0.6	3.5
COC(=O)c1cc(F)c(-n2cncn2)c(F)c1	11.1	-7.5	10.1	0.5	-1.6
Cc1ccccc1C(OCCN(C)C)c1ccccc1 (centres undefined)	5.1	-13.0	26.7*!	1.8	-1.6
CCCCCCCCCS(=O)(=O)Nc1cc(C)ccn1	3.1	2.1	5.1	2.2	4.8
CC1(C)CC[C@]2(C(=O)O[C@@H]3OC(CO)[C@@H](O)[C@H](O)[C@H]3O)CC[C@]3(C)C(=CCC4[C@@]5(C)CC[C@H](O[C@@H]6OC(C(=O)O)[C@@H](O)[C@H](O)[C@H]6O)C(C)(C)C5CC[C@]43C)[C@@H]2C1 (some centres undefined)	-0.4	3.8	4.3	4.8	13.4
CCc1ccc2nc(N(CCCN(C)C)C(=O)c3ccc(S(=O)(=O)N4CCc5ccccc5C4)cc3)sc2c1	34.9	-5.4	20.0	20.3*	-7.6
Cc1ccc(C2/C(=C(/O)c3ccc(Br)cc3)C(=O)C(=O)N2Cc2ccco2)o1 (centres undefined)	-0.4	21.0	22.9*	-1.1	6.8
CCCc1nnc(-c2ccc(OC)cc2)o1	7.9	1.5	-2.2	-1.6	5.4
Cc1cc(C)c2c(N)c(C(=O)Nc3ccccc3Cl)sc2n1	-20.3	-14.0	1.0	8.4*	4.0
COc1ccc(-c2nc(NC(=O)c3ccc(OCC(=O)Nc4ccc(F)cc4)c(OC)c3)sc2C)cc1	11.8	2.1	-13.6	44.6*	4.1
CCNC(=O)C1(C)CCN(Cc2ccc(-c3ccccc3)cc2)C1 (centres undefined)	nt	nt	-4.7	-1.8	13.8
Cc1ccc(C(=O)/C=C/Nc2ccc3c(c2)OCO3)cc1	8.4	16.6	-2.1	12.2*	4.6
CC(C)COc1cccc(C(=O)NC(=S)NCc2cccnc2)c1	-31.9	3.9	-1.6	-1.9	6.3
COC(=O)C1=C(C)N(Cc2ccccc2)C(=NCc2cccc(Cl)c2)N[C@H]1c1cccc(F)c1	48.3*	15.7	5.9	12.8*	8.6
Cc1nn(CC(=O)c2ccccc2)c(=O)c2nn(-c3ccccc3F)c(C)c12	-1.1	-6.3	2.3	1.0	3.0
O=C1C2C3C=CC(C3)C2C(=O)N1CCCCCCN1C(=O)C2C3C=CC(C3)C2C1=O (centres undefined)	-3.9	-18.0	-1.5	1.1	7.4
